Activity calls are given as the source filed them. The rule behind the calls is not given here.
Tests used:
[1] = organism: Homo sapiens; test: Inhibition of recombinant human MAPKAPK2 A399G mutant (46 to end residues) at 10 uM using KKLNRTLSVA as substrate measured after 40 mins in presence of [gamma33P]ATP by scintillation counting method
[2] = target: Nucleosome-remodeling factor subunit BPTF (Homo sapiens, UniProt Q12830); test: Binding affinity to human N-terminal His-tagged FALZ assessed as change in melting temperature at 10 uM by SYPRO orange dye-based fluorescence assay
Procedure, shortened: (§1)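 Thermal shift with His-tagged human bromodomain at 2 μM final in 10 mM HEPES pH 7.5, 500 mM NaCl. Compound at 10 μM final with 0.1% DMSO; SYPRO Orange at 1:1000. Equilibrated 3 min at 25 °C, then heated from 25 to 95 °C at 1 °C/min. Melting temperature shift taken from fluorescence; at least duplicate.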

[3] = target: Casein kinase I isoform epsilon (Homo sapiens) (UniProt P49674); test: Inhibition of human CK1epsilon at 10 uM using KRRRALS(p)VASLPGL as substrate measured after 120 mins in presence of [gamma33P]ATP by scintillation counting method
Procedure, shortened: (§2)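 Kinase panel of 422 kinases screened by Eurofins KinaseProfiler at a single test-compound concentration of 10 µM.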

[4] = target: Bromodomain-containing protein 2 (Homo sapiens) (UniProt P25440); test: Binding affinity to human partial length BRD2 bromodomain 2 isoform 1 (E348 to D455 residues) expressed in bacterial expression system at 1 uM by BROMOscan assay
Procedure, shortened: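 BROMOscan bromodomain cross-screen run by an outside service, compound at 1 µM against 32 recombinant bromodomains. Binding given as percent of control.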

[5] = target: Tyrosine-protein kinase SYK (Homo sapiens) (UniProt P43405); test: Inhibition of recombinant full-length human Syk at 10 uM using poly(Glu, Tyr) 4:1 as substrate measured after 120 mins in presence of [gamma33P]ATP by scintillation counting method
[6] = target: Tyrosine-protein kinase Lck (Homo sapiens) (UniProt P06239); test: Inhibition of recombinant full-length human activated Lck at 10 uM using KVEKIGEGTYGVVYK as substrate measured after 40 mins in presence of [gamma33P]ATP by scintillation counting method
[7] = organism: Homo sapiens; test: Inhibition of recombinant full-length human PI3K p110delta/p85alpha N253S mutant at 10 uM using phosphatidylinositol-4, 5-bisphosphate as substrate measured after 40 mins by fluorescence assay
[8] = target: BMP-2-inducible protein kinase (Homo sapiens) (UniProt Q9NSY1); test: Inhibition of recombinant human BIKepsilon at 10 uM using peptide substrate measured after 120 mins in presence of [gamma33P]ATP by scintillation counting method
[9] = test system: PI3-kinase p110-alpha/p85-alpha (Homo sapiens), P27986+P42336 [E545K]; test: Inhibition of recombinant full-length human PI3K p110alpha/p85alpha E545K mutant at 10 uM using phosphatidylinositol-4, 5-bisphosphate as substrate measured after 40 mins by fluorescence assay; assay type: protein-complex assay
[10] = target: Tyrosine-protein kinase ITK/TSK (Homo sapiens) (UniProt Q08881); test: Inhibition of recombinant human ITK (352 to 617 residues) at 10 uM using myelin basic protein as substrate measured after 40 mins in presence of [gamma33P]ATP by scintillation counting method
[11] = target: Calcium/calmodulin-dependent protein kinase type II subunit gamma (Homo sapiens) (UniProt Q13555); test: Inhibition of recombinant full-length human CaMK2gamma (1 to 330 residues) at 10 uM using calmodulin as substrate measured after 40 mins in presence of [gamma33P]ATP by scintillation counting method
[12] = target: Serine/threonine-protein kinase 32A (Homo sapiens) (UniProt Q8WU08); test: Inhibition of recombinant full-length human STK32A at 10 uM using casein as substrate measured after 120 mins in presence of [gamma33P]ATP by scintillation counting method
[13] = target: Serine/threonine-protein kinase PLK2 (Homo sapiens) (UniProt Q9NYY3); test: Inhibition of human Snk (65 to 409 residues) using casein as substrate measured after 40 mins in presence of [gamma33P]ATP by scintillation counting method; procedure, shortened: as §2
[14] = target: Serine/threonine-protein kinase TAO2 (Homo sapiens) (UniProt Q9UL54); test: Inhibition of human TAO2 (1 to 320 residues) using myelin basic protein as substrate measured after 40 mins in presence of [gamma33P]ATP by scintillation counting method
[15] = target: Mitogen-activated protein kinase 11 (Homo sapiens) (UniProt Q15759); test: Inhibition of recombinant full-length human SAPK2b at 10 uM using myelin basic protein as substrate measured after 40 mins in presence of [gamma33P]ATP by scintillation counting method
[16] = target: Bromodomain and PHD finger-containing protein 3 (Homo sapiens) (UniProt Q9ULD4); test: Binding affinity to human N-terminal His-tagged BRPF3 assessed as change in melting temperature at 10 uM by SYPRO orange dye-based fluorescence assay; procedure, shortened: as §1
[17] = target: Eukaryotic translation initiation factor 2-alpha kinase 3 (Homo sapiens) (UniProt Q9NZJ5); test: Inhibition of recombinant human PEK (536 to end residues) at 10 uM using RSRSRSRSRSRSRSR as substrate measured after 40 mins in presence of [gamma33P]ATP by scintillation counting method
[18] = target: Dual specificity tyrosine-phosphorylation-regulated kinase 3 (Homo sapiens) (UniProt O43781); test: Inhibition of recombinant full-length human DYRK3 at 10 uM using RRRFRPASPLRGPPK as substrate measured after 40 mins in presence of [gamma33P]ATP by scintillation counting method
[19] = target: Protein kinase C theta type (Homo sapiens) (UniProt Q04759); test: Inhibition of recombinant full-length human PKCtheta at 10 uM using histone H1as substrate measured after 40 mins in presence of [gamma33P]ATP by scintillation counting method
[20] = target: Tyrosine-protein kinase Yes (Homo sapiens) (UniProt P07947); test: Inhibition of recombinant full-length human Yes at 10 uM using poly(Glu, Tyr) 4:1 as substrate measured after 40 mins in presence of [gamma33P]ATP by scintillation counting method
[21] = target: Serine/threonine-protein kinase 35 (Homo sapiens) (UniProt Q8TDR2); test: Inhibition of recombinant full length human CLIK1 at 10 uM using RSRSRSRSRSRSRSR as substrate measured after 40 mins in presence of [gamma33P]ATP by scintillation counting method
[22] = target: Cyclin-dependent kinase 2/cyclin E1 (Homo sapiens) (UniProt P24864+P24941); test: Inhibition of recombinant full-length human CDK2/cyclinE at 10 uM using histone H1 as substrate measured after 40 mins in presence of [gamma33P]ATP by scintillation counting method; assay type: protein-complex assay
[23] = target: Serine/threonine-protein kinase PAK 1 (Homo sapiens) (UniProt Q13153); test: Inhibition of recombinant human PAK1 (150 to end residues) at 10 uM using RRRLSFAEPG as substrate measured after 40 mins in presence of [gamma33P]ATP by scintillation counting method
Sequence of Serine/threonine-protein kinase PAK 1 (Homo sapiens) (Q13153 whole entry): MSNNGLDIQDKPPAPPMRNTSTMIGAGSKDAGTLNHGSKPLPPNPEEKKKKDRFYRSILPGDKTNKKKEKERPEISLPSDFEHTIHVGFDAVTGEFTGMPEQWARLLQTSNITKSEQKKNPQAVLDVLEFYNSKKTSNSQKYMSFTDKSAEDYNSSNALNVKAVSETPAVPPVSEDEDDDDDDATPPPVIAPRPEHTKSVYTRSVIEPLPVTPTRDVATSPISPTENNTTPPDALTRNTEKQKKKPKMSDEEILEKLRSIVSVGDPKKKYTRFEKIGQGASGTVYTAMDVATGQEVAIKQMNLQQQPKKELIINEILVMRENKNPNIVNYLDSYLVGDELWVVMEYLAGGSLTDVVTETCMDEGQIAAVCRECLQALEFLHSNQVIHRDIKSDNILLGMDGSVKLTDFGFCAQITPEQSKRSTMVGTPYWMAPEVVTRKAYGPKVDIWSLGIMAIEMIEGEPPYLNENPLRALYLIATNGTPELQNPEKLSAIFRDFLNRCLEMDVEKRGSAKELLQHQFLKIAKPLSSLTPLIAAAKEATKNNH

Sequence of Protein kinase C theta type (Homo sapiens) (Q04759 whole entry, looked up): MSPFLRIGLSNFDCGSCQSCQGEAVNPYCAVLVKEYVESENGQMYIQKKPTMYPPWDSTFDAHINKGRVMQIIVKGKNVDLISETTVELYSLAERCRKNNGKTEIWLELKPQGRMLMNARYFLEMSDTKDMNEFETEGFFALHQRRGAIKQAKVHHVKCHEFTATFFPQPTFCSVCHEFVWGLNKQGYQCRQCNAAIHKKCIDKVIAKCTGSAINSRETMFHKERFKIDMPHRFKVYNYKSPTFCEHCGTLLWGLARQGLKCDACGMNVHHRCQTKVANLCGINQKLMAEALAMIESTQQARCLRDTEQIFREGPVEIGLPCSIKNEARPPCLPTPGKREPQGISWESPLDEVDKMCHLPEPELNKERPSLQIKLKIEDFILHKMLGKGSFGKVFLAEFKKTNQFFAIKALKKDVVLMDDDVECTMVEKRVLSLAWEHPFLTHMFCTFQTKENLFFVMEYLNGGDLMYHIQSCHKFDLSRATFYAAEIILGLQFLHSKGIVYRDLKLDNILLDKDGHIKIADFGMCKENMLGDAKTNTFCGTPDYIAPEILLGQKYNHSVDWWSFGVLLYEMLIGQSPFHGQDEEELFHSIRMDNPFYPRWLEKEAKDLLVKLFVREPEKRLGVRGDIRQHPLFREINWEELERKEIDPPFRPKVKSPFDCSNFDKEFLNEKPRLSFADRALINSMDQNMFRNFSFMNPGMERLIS
Sequence of Serine/threonine-protein kinase 32A (Homo sapiens) (Q8WU08 whole entry, the tested form may be a part): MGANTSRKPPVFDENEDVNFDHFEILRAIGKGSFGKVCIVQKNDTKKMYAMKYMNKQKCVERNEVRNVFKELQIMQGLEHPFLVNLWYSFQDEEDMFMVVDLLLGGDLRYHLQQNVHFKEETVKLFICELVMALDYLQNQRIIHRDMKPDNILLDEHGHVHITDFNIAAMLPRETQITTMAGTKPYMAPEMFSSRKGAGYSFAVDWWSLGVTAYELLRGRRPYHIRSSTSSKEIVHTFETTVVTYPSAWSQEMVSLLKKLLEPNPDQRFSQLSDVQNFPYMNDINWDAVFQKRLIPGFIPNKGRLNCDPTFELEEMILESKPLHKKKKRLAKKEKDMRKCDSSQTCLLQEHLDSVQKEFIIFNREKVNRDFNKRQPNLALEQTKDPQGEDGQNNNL
Sequence of Dual specificity tyrosine-phosphorylation-regulated kinase 3 (Homo sapiens) (O43781 whole entry): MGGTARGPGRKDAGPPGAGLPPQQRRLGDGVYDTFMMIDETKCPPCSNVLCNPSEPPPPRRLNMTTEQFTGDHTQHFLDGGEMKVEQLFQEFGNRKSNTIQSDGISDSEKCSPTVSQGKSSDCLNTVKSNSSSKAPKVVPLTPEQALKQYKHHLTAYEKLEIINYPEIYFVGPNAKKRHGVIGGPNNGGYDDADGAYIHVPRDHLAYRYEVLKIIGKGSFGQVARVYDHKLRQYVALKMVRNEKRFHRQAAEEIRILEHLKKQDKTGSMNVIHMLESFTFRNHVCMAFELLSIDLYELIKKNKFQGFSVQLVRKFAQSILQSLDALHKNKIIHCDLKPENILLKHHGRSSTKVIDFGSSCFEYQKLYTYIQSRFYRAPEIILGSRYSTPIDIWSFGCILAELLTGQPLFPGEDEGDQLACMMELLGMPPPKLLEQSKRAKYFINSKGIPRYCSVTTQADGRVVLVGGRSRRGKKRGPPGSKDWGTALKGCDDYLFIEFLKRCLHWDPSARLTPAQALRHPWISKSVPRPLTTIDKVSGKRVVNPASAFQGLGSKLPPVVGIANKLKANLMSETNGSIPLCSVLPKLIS
Sequence of BMP-2-inducible protein kinase (Homo sapiens) (Q9NSY1 whole entry, looked up): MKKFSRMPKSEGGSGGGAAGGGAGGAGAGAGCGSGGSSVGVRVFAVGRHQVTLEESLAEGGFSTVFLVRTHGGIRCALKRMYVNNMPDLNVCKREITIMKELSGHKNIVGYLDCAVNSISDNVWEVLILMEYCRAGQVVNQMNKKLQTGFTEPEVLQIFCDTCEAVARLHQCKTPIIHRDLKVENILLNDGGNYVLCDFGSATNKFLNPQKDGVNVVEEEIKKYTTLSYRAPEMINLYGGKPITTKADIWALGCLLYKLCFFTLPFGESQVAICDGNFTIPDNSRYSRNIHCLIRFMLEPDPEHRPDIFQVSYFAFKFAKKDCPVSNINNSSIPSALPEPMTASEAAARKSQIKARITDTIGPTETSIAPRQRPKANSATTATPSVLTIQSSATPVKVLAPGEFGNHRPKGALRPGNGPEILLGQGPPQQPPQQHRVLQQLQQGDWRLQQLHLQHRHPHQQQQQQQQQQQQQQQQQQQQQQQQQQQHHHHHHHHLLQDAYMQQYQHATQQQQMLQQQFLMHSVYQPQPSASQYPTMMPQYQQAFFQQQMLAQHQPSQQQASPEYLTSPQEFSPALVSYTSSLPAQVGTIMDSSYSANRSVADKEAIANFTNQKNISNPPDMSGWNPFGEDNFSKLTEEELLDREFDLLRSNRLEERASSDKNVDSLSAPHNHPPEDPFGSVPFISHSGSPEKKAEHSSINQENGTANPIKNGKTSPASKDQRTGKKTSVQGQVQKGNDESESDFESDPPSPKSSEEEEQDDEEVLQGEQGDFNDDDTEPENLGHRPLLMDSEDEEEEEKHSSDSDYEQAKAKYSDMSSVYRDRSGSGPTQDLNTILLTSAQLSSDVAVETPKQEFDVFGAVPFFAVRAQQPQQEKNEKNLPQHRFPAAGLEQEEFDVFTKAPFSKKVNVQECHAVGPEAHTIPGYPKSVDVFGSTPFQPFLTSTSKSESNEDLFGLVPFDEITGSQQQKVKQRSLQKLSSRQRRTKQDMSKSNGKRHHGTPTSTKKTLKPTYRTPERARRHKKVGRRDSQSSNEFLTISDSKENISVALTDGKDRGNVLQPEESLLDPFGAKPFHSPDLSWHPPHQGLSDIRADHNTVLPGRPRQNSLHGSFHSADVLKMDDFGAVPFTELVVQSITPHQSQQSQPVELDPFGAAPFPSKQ
Sequence of Calcium/calmodulin-dependent protein kinase type II subunit gamma (Homo sapiens) (Q13555 whole entry, the tested form may be a part): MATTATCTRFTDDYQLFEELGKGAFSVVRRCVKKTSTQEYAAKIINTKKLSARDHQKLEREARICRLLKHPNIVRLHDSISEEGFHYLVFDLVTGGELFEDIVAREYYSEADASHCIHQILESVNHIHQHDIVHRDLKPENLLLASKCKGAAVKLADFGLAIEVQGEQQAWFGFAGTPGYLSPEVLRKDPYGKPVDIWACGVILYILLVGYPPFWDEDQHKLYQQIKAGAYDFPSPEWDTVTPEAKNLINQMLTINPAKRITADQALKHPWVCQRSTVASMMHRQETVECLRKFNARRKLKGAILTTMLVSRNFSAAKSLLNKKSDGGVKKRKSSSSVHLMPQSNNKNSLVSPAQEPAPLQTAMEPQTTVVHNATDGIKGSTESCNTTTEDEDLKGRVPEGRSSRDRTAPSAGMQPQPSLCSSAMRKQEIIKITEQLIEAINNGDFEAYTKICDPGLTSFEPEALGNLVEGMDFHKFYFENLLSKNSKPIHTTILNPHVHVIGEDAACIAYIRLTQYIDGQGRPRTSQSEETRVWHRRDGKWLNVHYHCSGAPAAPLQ
Sequence of Tyrosine-protein kinase Yes (Homo sapiens) (P07947 2-543 limits assumed): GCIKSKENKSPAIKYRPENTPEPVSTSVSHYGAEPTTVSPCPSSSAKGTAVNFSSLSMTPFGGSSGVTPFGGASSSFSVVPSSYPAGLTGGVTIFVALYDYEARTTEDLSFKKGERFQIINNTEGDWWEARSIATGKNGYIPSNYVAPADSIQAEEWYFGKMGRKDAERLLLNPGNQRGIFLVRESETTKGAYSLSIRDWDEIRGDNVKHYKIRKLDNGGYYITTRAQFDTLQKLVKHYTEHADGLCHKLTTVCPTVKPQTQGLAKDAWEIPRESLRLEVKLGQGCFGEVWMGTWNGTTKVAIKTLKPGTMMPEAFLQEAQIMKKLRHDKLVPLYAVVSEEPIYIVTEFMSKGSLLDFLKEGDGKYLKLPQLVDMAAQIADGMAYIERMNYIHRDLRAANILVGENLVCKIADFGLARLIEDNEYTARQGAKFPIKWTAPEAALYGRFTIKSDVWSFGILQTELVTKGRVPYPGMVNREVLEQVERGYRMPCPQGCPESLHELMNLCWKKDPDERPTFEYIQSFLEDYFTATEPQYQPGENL
Sequence of Casein kinase I isoform epsilon (Homo sapiens) (P49674 whole entry, looked up, canonical isoform): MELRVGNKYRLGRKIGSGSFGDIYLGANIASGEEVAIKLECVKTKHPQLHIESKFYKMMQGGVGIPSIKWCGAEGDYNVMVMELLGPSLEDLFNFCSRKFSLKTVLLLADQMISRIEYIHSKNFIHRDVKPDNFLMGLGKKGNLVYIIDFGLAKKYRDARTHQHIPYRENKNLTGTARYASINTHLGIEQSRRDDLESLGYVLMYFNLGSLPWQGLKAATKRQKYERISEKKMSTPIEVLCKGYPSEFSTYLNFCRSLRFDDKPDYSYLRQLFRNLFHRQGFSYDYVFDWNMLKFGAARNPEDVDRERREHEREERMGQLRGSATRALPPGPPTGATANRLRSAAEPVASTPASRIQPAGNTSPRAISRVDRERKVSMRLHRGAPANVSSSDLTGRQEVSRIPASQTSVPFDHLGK

Structure (SMILES): CN1C[C@H](Nc2nc3cc[nH]c3c(=O)n2C)C[C@H](c2ccc3c(c2)OCCO3)C1
- inhibition [1]: inactive
- ΔTm [2]: 5.3 °C
- inhibition [3]: inactive
- Activity [4]: inactive
- inhibition [5]: inactive
- inhibition [6]: inactive
- inhibition [7]: inactive
- inhibition [8]: inactive
- inhibition [9]: inactive
- inhibition [10]: inactive
- inhibition [11]: inactive
- inhibition [12]: inactive
- inhibition [13]: inactive
- inhibition [14]: inactive
- inhibition [15]: inactive
- ΔTm [16]: 1.7 °C
- inhibition [17]: inactive
- inhibition [18]: inactive
- inhibition [19]: inactive
- inhibition [20]: inactive
- inhibition [21]: inactive
- inhibition [22]: inactive
- inhibition [23]: inactive
